From ChEMBL document CHEMBL3351710, “Synthesis of novel thiadiazolotriazin-4-ones and study of their mosquito-larvicidal and antibacterial properties” (Eur J Med Chem, 2014)
In brackets after ≈: the same amount, converted by molar mass.

How the values were obtained:
Aeromonas hydrophila [1] = assay: Antibacterial activity against Aeromonas hydrophila MTCC-1739 assessed as zone of inhibition at 1 ug/ml; format: functional; settings: read-out: DIZ
How it was run: (§1)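 Disc diffusion on Nutrient Agar. Strains were first grown on NA for 24 h at 37 °C, then spread as a lawn. Compounds were dissolved in DMSO. Sterile 6 mm discs were saturated with test solution, dried under laminar flow and placed on the inoculated plates. Plates were incubated at 37 °C for 18–24 h, and clear-zone diameters were measured.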

Anopheles stephensi [2] = assay: Larvicidal activity against Anopheles stephensi late III or early IV instar larvae assessed as mortality after 24 hrs; format: functional; settings: for LC50: Anopheles stephensi, iv, 24 h
How it was run: (§2)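 25 late III/early IV instar larvae in 250 mL water per beaker, exposed to a range of concentrations; a negative control ran with each set and malathion served as reference insecticide. Mortality was scored after 24 h in triplicate per sample. LC50 with 95% confidence limits was derived by Abbott's formula and log probit analysis.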

Anopheles stephensi [3] = assay: Larvicidal activity against Anopheles stephensi late III or early IV instar larvae assessed as mortality after 24 hrs relative to untreated control; format: functional; how it was run: as §2
Staphylococcus aureus [4] = assay: Antibacterial activity against Staphylococcus aureus MTCC-7443 assessed as zone of inhibition at 1 ug/ml; format: functional; settings: read-out: DIZ; how it was run: as §1
Escherichia coli [5] = assay: Antibacterial activity against Escherichia coli MTCC-725 assessed as zone of inhibition at 1 ug/ml; format: functional; settings: read-out: DIZ; how it was run: as §1
Mus musculus = assay: Toxicity in po dosed Swiss albino mouse after 72 hrs; format: organism-based; settings: in vivo
Bacillus subtilis [6] = assay: Antibacterial activity against Bacillus subtilis MTCC-441 assessed as zone of inhibition at 1 ug/ml; format: functional; settings: read-out: DIZ; how it was run: as §1
Escherichia coli [7] = assay: Antibacterial activity against Escherichia coli MTCC-725 assessed as zone of inhibition at 10 ug/disc; format: functional; settings: read-out: DIZ; how it was run: as §1
Bacillus subtilis [8] = assay: Antibacterial activity against Bacillus subtilis MTCC-441 assessed as zone of inhibition at 10 ug/disc; format: functional; settings: read-out: DIZ; how it was run: as §1
Aeromonas hydrophila [9] = assay: Antibacterial activity against Aeromonas hydrophila MTCC-1739 assessed as zone of inhibition at 10 ug/disc; format: functional; settings: read-out: DIZ; how it was run: as §1
Staphylococcus aureus [10] = assay: Antibacterial activity against Staphylococcus aureus MTCC-7443 assessed as zone of inhibition at 10 ug/disc; format: functional; settings: read-out: DIZ; how it was run: as §1

Compound | zone of inhibition at 1 µg/mL (Aeromonas hydrophila [1]) | LC90 (Anopheles stephensi [2]) | LC50 (Anopheles stephensi [2]) | Ratio (Anopheles stephensi [3]) | zone of inhibition at 1 µg/mL (Staphylococcus aureus [4]) | zone of inhibition at 1 µg/mL (Escherichia coli [5]) | MLD (Mus musculus) | zone of inhibition at 1 µg/mL (Bacillus subtilis [6]) | zone of inhibition at 10 µg/disc (Escherichia coli [7]) | zone of inhibition at 10 µg/disc (Bacillus subtilis [8]) | zone of inhibition at 10 µg/disc (Aeromonas hydrophila [9]) | zone of inhibition at 10 µg/disc (Staphylococcus aureus [10])
Cc1cc(Cl)ccc1OCc1nn2c(=O)c(C(C)(C)C)nnc2s1 | 19.6 mm | 71.45 µg/mL (≈ 196 µM) | 49.3 µg/mL (≈ 135 µM) | 0.17 | 12.6 mm | 18.9 mm | – | – | – | – | – | –
CC(=O)c1ccc(OCc2nn3c(=O)c(C(C)(C)C)nnc3s2)cc1 | 19.3 mm | 135.9 µg/mL (≈ 379 µM) | 86.6 µg/mL (≈ 242 µM) | 0.1 | 18.7 mm | 22.7 mm | 1820 mg/kg | 25.7 mm | – | – | – | –
CC(C)(C)c1nnc2sc(COc3ccc(I)cc3)nn2c1=O | – | 124.77 µg/mL (≈ 282 µM) | 77.5 µg/mL (≈ 175 µM) | 0.11 | – | – | – | 11.9 mm | – | – | – | –
CC(C)(C)c1nnc2sc(COc3cc(Cl)c(Cl)cc3Cl)nn2c1=O | 17.5 mm | 115.05 µg/mL (≈ 274 µM) | 81.6 µg/mL (≈ 194 µM) | 0.11 | 22.4 mm | 16.5 mm | – | 19.3 mm | – | – | – | –
CC(C)(C)c1nnc2sc(COc3ccccc3Cl)nn2c1=O | 16.5 mm | 113.57 µg/mL (≈ 324 µM) | 72.8 µg/mL (≈ 208 µM) | 0.12 | 16.6 mm | 19.5 mm | – | 18.9 mm | – | – | – | –
CC(C)(C)c1nnc2sc(C(C)(C)Oc3ccc(Cl)cc3)nn2c1=O | 22.4 mm | 87.49 µg/mL (≈ 231 µM) | 55.2 µg/mL (≈ 146 µM) | 0.15 | 19.6 mm | 21.1 mm | 2260 mg/kg | 18.4 mm | – | – | – | –
CC(C)(C)c1nnc2sc(COc3ccccc3)nn2c1=O | – | 120.98 µg/mL (≈ 382 µM) | 79.2 µg/mL (≈ 250 µM) | 0.11 | 12.3 mm | 10.9 mm | – | – | – | – | – | –
COc1ccccc1OCc1nn2c(=O)c(C(C)(C)C)nnc2s1 | 13.9 mm | 37.78 µg/mL (≈ 109 µM) | 25.7 µg/mL (≈ 74.2 µM) | 0.34 | 21.7 mm | 15.6 mm | – | 19.2 mm | – | – | – | –
CC(C)(C)c1nnc2sc(COc3ccc(O)cc3)nn2c1=O | 10.5 mm | 32.11 µg/mL (≈ 96.6 µM) | 21.7 µg/mL (≈ 65.3 µM) | 0.4 | 11.7 mm | 14.3 mm | 1360 mg/kg | – | – | – | – | –
CC(C)(C)c1nnc2sc(COc3ccccc3[N+](=O)[O-])nn2c1=O | 9.6 mm | 105.04 µg/mL (≈ 291 µM) | 70.5 µg/mL (≈ 195 µM) | 0.12 | 19.8 mm | 11.7 mm | – | 16.8 mm | – | – | – | –
Cc1cccc(C)c1OCc1nn2c(=O)c(C(C)(C)C)nnc2s1 | 10.4 mm | 115.2 µg/mL (≈ 334 µM) | 103 µg/mL (≈ 298 µM) | 0.11 | – | 11.4 mm | – | 9.8 mm | – | – | – | –
Cc1cc(C)c(C)c(OCc2nn3c(=O)c(C(C)(C)C)nnc3s2)c1 | 15.6 mm | 45.05 µg/mL (≈ 126 µM) | 39.8 µg/mL (≈ 111 µM) | 0.29 | 17.6 mm | 18.9 mm | – | 15.6 mm | – | – | – | –
CC(C)(C)c1nnc2sc(COc3ccc(Cl)cc3Cl)nn2c1=O | 9.7 mm | 73.2 µg/mL (≈ 190 µM) | 48.7 µg/mL (≈ 126 µM) | 0.18 | 10.8 mm | – | – | 12.9 mm | – | – | – | –
CC(C)(C)c1nnc2sc(COc3ccc(Cl)cc3)nn2c1=O | 12.5 mm | 90.45 µg/mL (≈ 258 µM) | 61.3 µg/mL (≈ 175 µM) | 0.14 | – | 13.9 mm | – | 11.2 mm | – | – | – | –
CCOC(=O)CC(SP(=S)(OC)OC)C(=O)OCC (configuration not stated) [MALATHION] | – | 12.01 µg/mL (≈ 36.4 µM) | 8.7 µg/mL (≈ 26.3 µM) | – | – | – | – | – | – | – | – | –
CN[C@@H]1[C@H](O[C@H]2[C@H](O[C@H]3[C@H](O)[C@@H](O)[C@H](N=C(N)N)[C@@H](O)[C@@H]3N=C(N)N)O[C@@H](C)[C@]2(O)C=O)O[C@@H](CO)[C@H](O)[C@H]1O [STREPTOMYCIN] | – | – | – | – | – | – | – | – | 26.3 mm | 33.6 mm | 22.4 mm | 31.5 mm
